The text below walks through data of ChEMBL document CHEMBL1811767, “Quinoxalin-2(1H)-one derivatives as inhibitors against hepatitis C virus” (J Med Chem, 2011).

In general, IC50 refers to the concentration that inhibits the measured activity by half. In general, EC50 refers to the concentration that produces a half-maximal response.

Data set [1] relates to Hepatitis C virus. Briefly: Antiviral activity against Hepatitis C virus infected in human Huh7ET cells assessed as inhibition of dicistronic viral RNA replication at 20 uM after 72 hrs by luciferase reporter gene assay. Type of data set: functional, Hepacivirus hominis, Huh-7. Further details: scale not given: the % may be the effect or the level left. An outline of the steps: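 Primary screen at single 20 μM in replicon Huh 7 ET cells (5000/well, DMEM without G418, overnight seeding). After 72 h exposure, replicon luciferase measured with Steady-Glo. Value expressed as percent inhibition relative to control cells.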
(A reporter such as luciferase makes a cellular process visible.)

Data set [2] is described as follows: Cytotoxicity against human Huh7ET cells at 20 uM by CytoTox-one cell proliferation assay. The conditions noted are these: huh-7, 20 µM. Type of data set: cell-based. The procedure, abridged:
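Huh 7 ET replicon cells exposed to single 20 μM for 72 h in primary screen; viability by tetrazolium-based CytoTox-1 assay, reported as percent relative to control cells.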

Data set [3] can be described thus: Cytotoxicity against human Huh7ET cells by CytoTox-one cell proliferation assay. Type of data set: cell-based. The conditions noted are these: Huh-7. The procedure, abridged: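 Parallel plate of replicon Huh 7 ET cells (5000/well, DMEM without G418), compounds from DMSO stocks diluted in DMEM, 72 h. Viability by tetrazolium-based CytoTox-1 proliferation assay. Mean of four replicates; IC50 = concentration decreasing cell viability by 50%.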

For data set [4], the system named is Hepatitis C virus. Briefly: Antiviral activity against Hepatitis C virus infected in human Huh7ET cells assessed as inhibition of dicistronic viral RNA replication after 72 hrs by luciferase reporter gene assay. Type of data set: functional, organism-based, Hepacivirus hominis. The conditions noted are these: Huh-7, 72 h. An outline of the steps:
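HCV replicon Huh 7 ET cells seeded 5000/well in DMEM without G418 overnight; compounds dissolved in DMSO, diluted in DMEM, dose-response. After 72 h, replicon-derived luciferase read by Steady-Glo. Mean of four replicates; EC50 = concentration inhibiting HCV RNA replication by 50%.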

Data set [5] relates to Hepacivirus hominis. Kind of data set: Inhibition of Hepatitis C virus protease.
Data set [6] is described as follows: Selectivity index, ratio of IC50 for human Huh7ET cells to EC50 for Hepatitis C virus. Type of data set: toxicity, cell-based, Huh-7. The conditions noted are these: read-out: Ratio IC50/EC50. The procedure, abridged:
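SI taken as IC50 (CytoTox-1 viability, Huh 7 ET replicon cells, 72 h) divided by EC50 (replicon luciferase, same cells and exposure); each from four-replicate averages.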

In data set [7] the test system is Hepacivirus hominis. Kind of data set: Inhibition of Hepatitis C virus NS5B polymerase.

The structures appear in SMILES notation. The source made the active and inactive calls. No cut-off for these calls is given here. Where only a bound is given, the exact number is not on record here.

As to `O=c1cnc2cc(OC3CCCCC3)c(Nc3nc(-c4ccccc4)cs3)cc2[nH]1`, the Activity with Hepatitis C virus [1] came out at 4.9%. Besides, the “Cell viability relative to control” value in data set [2] is given as 74.4%.
In the case of `CN(c1cc2ncc(=O)[nH]c2cc1Nc1nc(-c2ccccc2)cs1)C1CCCCC1`, the IC50 in data set [3] came out at 62.5 µM. For the same compound, the EC50 in the data set with Hepatitis C virus [4] amounted to 1.67 µM. Moreover, the inhibition entry in the data set on Hepacivirus hominis [5] and in the data set with Hepacivirus hominis [7] was “inactive” each time. The selectivity ratio in data set [6] was found to be 37.4.
Take `O=c1cnc2cc(N3CCCCC3)c(Nc3nc(-c4ccccc4)cs3)cc2[nH]1`: in the data set on Hepatitis C virus [1], the Activity worked out at 9%. The “Cell viability relative to control” value in data set [2] was 35.1%.
For the compound `CSCCc1nc2cc(N(C)C3CCCCC3)c(Nc3nc(-c4ccccc4)cs3)cc2[nH]c1=O`, in data set [3], the IC50 was found to be 86 µM. Also, in the data set on Hepatitis C virus [4], the EC50 is above 20 µM. The selectivity ratio in data set [6] is below 4.3.
In the case of `CN(c1cc2ncc(=O)[nH]c2cc1Nc1nc(-c2ccc(C#N)cc2)cs1)C1CCCCC1`, in data set [3], the IC50 was found to be 18.1 µM. Moreover, the EC50 in the data set with Hepatitis C virus [4] was 6.07 µM. Further, the selectivity ratio in data set [6] came to 2.98.
The matching figures for `CCN(CC)c1cc2ncc(=O)[nH]c2cc1Nc1nc(-c2ccccc2)cs1`: 22.8 µM, 1.27 µM and 17.9.
The matching figures for `CN(c1cc2ncc(=O)[nH]c2cc1NC(=S)NC(=O)c1cccc2ccccc12)C1CCCCC1`: 9.98 µM, 5.48 µM and 1.82.
Regarding `O=c1cnc2cc(N3CCN(c4ccc(F)cc4)CC3)c(Nc3nc(-c4ccccc4)cs3)cc2[nH]1`, the Activity with Hepatitis C virus [1] was 35%. Besides, in data set [2], the “Cell viability relative to control” value is recorded as 84.3%.
For `CCN(c1cc2ncc(=O)[nH]c2cc1Nc1nc(-c2ccccc2)cs1)C1CCCCC1` the same measures were 35% and 58%.
`CN(c1cc2c(cc1Nc1nc(-c3ccccc3)cs1)NC(=O)CO2)C1CCCCC1` came in with an IC50 in data set [3] of 17.5 µM. The EC50 in the data set with Hepatitis C virus [4] stood at 15.4 µM. The selectivity ratio in data set [6] came to 1.1.
For `CN(c1cc2ncc(=O)[nH]c2cc1Nc1nc(C(F)(F)F)cs1)C1CCCCC1` the same measures were 37.4 µM, 8.12 µM and 4.6.
`CN(c1cc2c(cc1Nc1nc(-c3ccccc3)cs1)NC(=O)C1CCCCN21)C1CCCCC1` (stereo not drawn): in data set [3], the IC50 worked out at 11 µM. Besides, the EC50 with Hepatitis C virus [4] was 1.19 µM. In addition, in data set [6], the selectivity ratio worked out at 9.27.
The compound `CN(c1cc2ncc(=O)[nH]c2cc1Nc1nc(-c2cccnc2)cs1)C1CCCCC1` returned an IC50 in data set [3] of 11.5 µM. The EC50 with Hepatitis C virus [4] came out at 5.49 µM. Moreover, in data set [6], the selectivity ratio was determined as 2.09.
On to `CN1CCN(c2cc3ncc(=O)[nH]c3cc2Nc2nc(-c3ccccc3)cs2)CC1`, for which the midpoint of inhibition in data set [3], the IC50, lay at 10.2 µM. For the same compound, in the data set with Hepatitis C virus [4], the EC50 amounted to 4.59 µM. Further, the selectivity ratio in data set [6] came to 2.2.
As for `CN(c1cc2ncc(=O)[nH]c2cc1N1C(=O)CN(c2cccc3ccccc23)C1=S)C1CCCCC1`, the IC50 in data set [3] is 11.2 µM. Moreover, the EC50 in the data set on Hepatitis C virus [4] was determined as 13.1 µM. Further, the selectivity ratio in data set [6] came to 0.85.
In data set [3], `CN(c1cc2ncc(=O)[nH]c2cc1NC(=S)NC(=O)c1ccc(Cl)nc1)C1CCCCC1` came in with an IC50 of 34.5 µM. In the data set on Hepatitis C virus [4], the EC50 turned out to be 16.4 µM. In addition, in data set [6], the selectivity ratio was 2.1.
The matching figures for `CC(C)c1nc2cc(N(C)C3CCCCC3)c(Nc3nc(-c4ccccc4)cs3)cc2[nH]c1=O`: 67.4 µM, 8.62 µM and 7.8.
For `CN(c1cc2ncc(=O)[nH]c2cc1NC(=S)NC(=O)/C=C/c1ccccc1)C1CCCCC1` the same measures were 11 µM, 6.77 µM and 1.6.
As for `O=c1cnc2cc(N3CCOCC3)c(Nc3nc(-c4ccccc4)cs3)cc2[nH]1`, in data set [3], the IC50 stood at 58.3 µM. In addition, the EC50 in the data set with Hepatitis C virus [4] was 5.19 µM. Moreover, in data set [6], the selectivity ratio was 11.2.
The matching figures for `CN(C)c1cc2ncc(=O)[nH]c2cc1Nc1nc(-c2ccccc2)cs1`: 57.5 µM, above 20 µM and below 2.9.
Regarding `CCOC(=O)C1CCN(c2cc3ncc(=O)[nH]c3cc2Nc2nc(-c3ccccc3)cs2)CC1`, the Activity in the data set with Hepatitis C virus [1] worked out at 37.6%. Further, the “Cell viability relative to control” value in data set [2] came to 59.6%.
On to `CCCN(CCC)c1cc2ncc(=O)[nH]c2cc1Nc1nc(-c2ccccc2)cs1`, for which the half-maximal inhibitory concentration (IC50) in data set [3] turned out to be 31.6 µM. For the same compound, the half-maximal effective concentration (EC50) in the data set with Hepatitis C virus [4] was 3.81 µM. Moreover, the selectivity ratio in data set [6] was found to be 8.3.
